# Compound activity (PubChem)
# The list is not random: actives were taken first. Their share in the collection is about 0.77%.
# mIAP act: mouse IAP activation; muIAP, CDP-Star luminescence, 30 min; active compounds read high; 1 = vehicle-only enzyme signal, 0 = enzyme-free wells; activation factor at 10 µM; hit rate 0.24% among 330,000; AID 2805;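 active means activation factor of at least 2 at 20 µM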
#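 System: Mouse IAP enzyme | Also added: CDP-Star substrate | Dosing: Compounds dispensed in DMSO | Schedule: 30 min enzyme-substrate-compound incubation at room temperature | Technique: Chemiluminescence readout | Control set: DMSO-only wells and no-enzyme negative control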
# bIAP act: increases bovine intestinal alkaline phosphatase activity; purified bovine IAP, CDP-star luminescence, 30 min; active compounds read high; fold of DMSO-control signal, blank-subtracted; activation factor at 20 µM; hit rate 0.17% among 200,000;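 active means activation factor of 2 or more at 20 µM, a signal rise over negative controls twice the positive control's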
# hIAP act: human IAP activation; P09923; purified human IAP, CDP-Star luminescence, 30 min; active compounds read high; 1 = vehicle-only enzyme, 0 = enzyme-free background; activation factor at 10 µM; hit rate 0.16% among 330,000; AID 2524;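 active means activation factor of the enzyme at least 2-fold when tested at 20 µM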
# Target sequence (P09923 whole entry, looked up): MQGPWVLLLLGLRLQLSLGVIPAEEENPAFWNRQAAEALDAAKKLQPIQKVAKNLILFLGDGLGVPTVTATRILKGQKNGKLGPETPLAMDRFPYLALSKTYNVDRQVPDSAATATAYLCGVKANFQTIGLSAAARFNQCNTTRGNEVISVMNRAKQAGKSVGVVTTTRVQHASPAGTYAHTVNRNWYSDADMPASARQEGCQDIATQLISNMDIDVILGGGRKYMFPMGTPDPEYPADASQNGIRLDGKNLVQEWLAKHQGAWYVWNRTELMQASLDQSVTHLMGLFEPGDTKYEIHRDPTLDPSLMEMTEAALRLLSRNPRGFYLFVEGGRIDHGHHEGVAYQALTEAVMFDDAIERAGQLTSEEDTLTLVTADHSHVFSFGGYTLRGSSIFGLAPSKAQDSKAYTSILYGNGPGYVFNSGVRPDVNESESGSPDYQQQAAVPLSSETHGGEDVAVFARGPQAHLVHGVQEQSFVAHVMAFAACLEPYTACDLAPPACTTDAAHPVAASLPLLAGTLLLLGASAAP
# bIAP inhibitor: intestinal alkaline phosphatase (bovine) inhibition. purified bovine IAP, CDP-star luminescence, 30 min. inhibition, % at 20 µM. 190,000 tested, under 10 active. AID 1019;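 active means over 50% inhibition of intestinal alkaline phosphatase at 20 µM in the single-dose screen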
#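 System: purified bovine intestinal alkaline phosphatase (IAP) enzyme; Input: IAP diluted 1/65,000,000 in the well; Measured by: CDP-star luminescence signal; Compound dosing: 20 µM single dose; Incubation: 30 min reaction at room temperature.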
# mIAP block: mouse IAP inhibition | inhibition, % at 10 µM | purified mouse IAP, CDP-Star luminescence, 30 min | AID 2806 | hit rate 0.2% among 330,000;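 active means inhibition of at least 40% at 10 µM in the primary screen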
# hIAP block: blocks human intestinal alkaline phosphatase. purified IAP, CDP-Star luminescence, 30 min. inhibition, % at 10 µM. hit rate 0.12% among 330,000. AID 2544;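 active means inhibition reaching a set limit with compound at 10 µM in the primary screen, cut at about 35% in these data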
# hIAP act confirm: human IAP activation confirmation. purified IAP, CDP-Star luminescence, 30 min; active compounds read low. activation (%Activity, negative = activation), % at 8.3 µM. AID 434926. shares compounds with hIAP act. hit rate 10% among 880;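 active means at least twofold enzyme activation in any of six single-dose repeats, which the averaged readout prints as negative percent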
# Hits are given with their value; – = inactive; · = not tested or not shown.
SMILES,mIAP act,bIAP act,hIAP act,bIAP inhibitor,mIAP block,hIAP block,hIAP act confirm
COc1ccccc1NC(=O)Nc1ccc(-n2ccc(C(F)(F)F)n2)cc1,–,·,–,·,–,–,·
CCCOc1ccc(C(=O)NNC(=S)NC(=O)c2ccccc2[N+](=O)[O-])cc1,–,·,2.14,·,–,–,–
CCCCc1ccc(NC(=O)CSc2nc3ncccc3[nH]2)cc1,–,·,2.15,·,–,–,–
COc1ccc(/C(O)=C/C(=O)C(=O)NNC(=O)c2ccccc2)cc1,–,·,2.2,·,–,–,–
O=C(CSc1ccccn1)Nc1ccccc1F,–,–,–,–,–,–,·
CCNC(=O)Cc1c(OC)ccc2cc(Br)ccc12,–,–,–,–,–,42.6,–
COc1ccc(/C(C)=N/NC(=O)Cn2nc([N+](=O)[O-])cc2C)cc1,–,·,–,·,–,–,·
Cc1ccc(N2CC(O)=C(c3nc4ccccc4c(=O)[nH]3)C2=N)cc1C,–,–,–,–,–,–,·
Cn1c(=O)[nH]c(=O)c2c1nc(NCCCO)n2Cc1ccc(F)cc1,–,–,–,–,–,–,·
CCOC(=O)c1cc(C)n(Cc2ccc(OCC)c(OC)c2)c1C,–,–,–,–,–,–,·
CCCOc1cc(N(CC)CC)ccc1/C=C(/C#N)c1nc2ccc(C)cc2[nH]1,–,–,–,–,–,37,–
O=C(O)c1ccccc1-c1ccccc1C(=O)Nc1cccc(O)c1,–,–,–,–,–,–,·
Cc1cc(O)c(-c2cc(C(=O)NCCc3ccc(S(N)(=O)=O)cc3)[nH]n2)cc1C,–,·,2.2,·,–,–,–
Cc1ccc(S(=O)(=O)Oc2ccc(/C=N/NC(=O)c3nn(C)cc3[N+](=O)[O-])cc2)cc1,–,–,–,–,–,–,·
O=c1cc(O)nc(SCc2ccccc2)n1-c1ccc(F)cc1,–,–,–,–,–,–,·
CC(Sc1nnnn1C)C(=O)Nc1nc(-c2ccc(F)c(F)c2)cs1 (stereo not drawn),–,·,–,·,–,–,·
CCOc1ccccc1N1CCN(C(=O)c2ccc3nc(N)sc3c2)CC1,–,·,–,·,–,–,·
COCc1cc(=O)[nH]c(Nc2nc3ccc(C)cc3o2)n1,–,–,2.08,–,–,–,–
CC1CCCCC1NC(=O)c1nn(C)c2c1CS(=O)(=O)c1ccccc1-2 (stereo not drawn),–,·,–,·,–,–,·
CCCn1c(N/N=C\C=C\c2ccccc2)nc2c1c(=O)[nH]c(=O)n2C,–,–,2.23,–,–,–,–
Cc1ccc(S(=O)(=O)NCCC(=O)NNC(=O)COc2ccc(Br)cc2)cc1C,–,·,2.48,·,–,–,–
Cc1ccc2oc(C(=O)N3CCCCCC3)c(C)c2c1,–,·,–,·,–,45.6,–
Cc1cc(-c2nn(-c3ccccc3F)cc2CN2CCC(C(N)=O)CC2)c(C)s1,–,–,–,–,–,–,·
COc1ccc(Cc2nnc(NS(=O)(=O)c3ccc([N+](=O)[O-])cc3)s2)cc1,–,·,–,·,–,–,·
CCOc1ccccc1CN1CCC(n2nccc2NC(=O)CCc2ccccc2)CC1,–,·,2.15,·,–,–,–
SMILES,mIAP act,bIAP act,hIAP act,bIAP inhibitor,mIAP block,hIAP block,hIAP act confirm
CS(=O)(=O)c1ccc2nc(NC(=O)CN3C(=O)NC4(CCCC4)C3=O)sc2c1,–,·,–,·,–,–,·
Cc1cc2cc3c(cc2nc1SCC(=O)Nc1nc(C)c(C)s1)OCO3,–,–,2.2,–,–,–,–
CCc1ccc2nc(Nc3nc(COC)cc(=O)[nH]3)nc(C)c2c1,–,–,2.11,–,–,–,–
O=C1S/C(=C\c2cccs2)C(=O)N1c1ccc(O)cc1,–,·,–,·,–,–,·
O=C(O)C1(S(=O)(=O)c2ccc(Cl)cc2)CCC1,–,·,–,·,–,–,·
COc1ccc(C(=O)N/C(=C\c2ccco2)C(=O)NCCCn2ccnc2)cc1,–,–,–,–,–,–,·
O=C(NCC(=O)N1CCC(Cc2ccccc2)CC1)c1ccc(Cl)cc1,–,·,–,·,–,–,·
C/C(=N\NC(=O)C1CCCC1)c1ccc(C(C)C)cc1,–,·,–,·,–,–,·
Cc1cc(-c2csc(N)n2)c(C)n1C,–,–,–,–,–,–,·
CCc1ccc(OCC(=O)N2CCN(c3ccccn3)CC2)c(Br)c1,–,·,–,·,–,–,·
Cn1nnnc1SCC(=O)Nc1ccccc1-c1ccccc1,–,–,–,–,–,37.6,–
